From ChEMBL document CHEMBL1131338, “Binding of ATP-sensitive potassium channel (KATP) openers to cardiac membranes: correlation of binding affinities with cardioprotective and smooth muscle relaxing potencies” (J Med Chem, 1998)

What was measured:
Rattus norvegicus [1] = species: Rattus norvegicus; assay: Effective concentration required to increase time to the onset of contracture (TTC) in globally ischemic rat hearts; format: functional
[2] = biological target: Sulfonylurea receptor 2, Kir6.2 (Homo sapiens) (UniProt Q14654+O60706); assay: Hill Coefficient calculated by curve fitting of data to a single binding site model; format: protein-complex assay
In short: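 Competition curves from displacement of 14 nM [3H]P1075 from canine cardiac P3 membranes (500–700 μg, 60 min, MgATP/vanadate/Mg2+ sucrose-Tris buffer pH 7.4, filtration read-out) were fitted to a single-site model to give the Hill coefficient.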

Rattus norvegicus [3] = species: Rattus norvegicus; assay: Inhibitory concentration against methoxamine-induced contractions in rat aorta; format: functional, organism-based

| SMILES | EC25 (Rattus norvegicus [1]) [nM] | Hill coefficient [2] | IC50 (Rattus norvegicus [3]; Rattus norvegicus, Aorta) [nM] | IC50 (Rattus norvegicus [3]) [nM] |
| --- | --- | --- | --- | --- |
| CCC(C)(C)/N=C(\NC#N)Nc1ccc(C#N)cc1 | 400 | 0.99 | 130 |  |
| CC1(C)Oc2ccc(C#N)cc2[C@H](N2CCCC2=O)[C@H]1O [(-)-CROMAKALIM] | >30000 |  |  | 6500 |
| CCC(C)(C)/N=C(\NC#N)Nc1ccc(S(=O)(=O)N2CCCCC2)cc1 | >10000 |  | > 30 |  |
| CCC(C)(C)/N=C(\NC#N)Nc1cccc(S(=O)(=O)N2CCCCC2)c1 | >10000 |  | 12800 |  |
| CC1(C)Oc2ccc(C#N)cc2[C@H](N2CCCC2=O)[C@H]1O |  | 1.06 |  |  |
| CC(N/C(=N\C#N)Nc1ccncc1)C(C)(C)C (stereo not given) [PINACIDIL ANHYDROUS] | 1200 | 0.86 | 59.6 |  |
| CCC(C)(C)/N=C(\NC#N)Nc1ccc(I)cc1 | 140 | 0.76 | 1.4 |  |
| CC(C)(C)/N=C(\NC#N)Nc1ccc(C#N)cc1 | 1380 | 1.15 | 530 |  |
| CC(/N=C(\NC#N)Nc1cccc(C#N)c1)C(C)(C)C (stereo not given) | 1460 | 0.67 | 190 |  |
| C/N=C(\NC#N)Nc1ccc(C#N)cc1 | >10000 |  | 130000 |  |
| CC1(C)Oc2ccc(C#N)cc2[C@H](N2CCCC2=O)[C@H]1O (single isomer, unassigned) [(-)-CROMAKALIM] | 2300 |  |  | 40.1 |
| COc1ccc(Cl)cc1C(=O)NCCc1ccc(S(=O)(=O)NC(=O)NC2CCCCC2)cc1 [GLYBURIDE] |  | 0.67 |  |  |
| CC(C)/N=C(\NC#N)Nc1ccc(C#N)cc1 |  | 0.81 |  |  |
| CC1(C)Oc2ccc(C#N)cc2[C@H](N2CCCC2=O)[C@H]1O (single isomer, unassigned) |  | 1.5 |  |  |
| CCC(C)(C)/N=C(\NC#N)Nc1ccc(I)c(N=[N+]=[N-])c1 | 39 | 0.82 |  |  |
| CC(/N=C(\NC#N)Nc1ccc(C#N)cc1)C(C)(C)C (stereo not given) | 390 | 0.75 | 30.3 |  |
| CCC(C)(C)/N=C(\NC#N)Nc1cccnc1 | 60 | 1.17 | 4.4 |  |
| CC(/N=C(\NC#N)Nc1ccccc1)C(C)(C)C (stereo not given) | 1290 | 1.04 | 980 |  |
